{"data": "Published values from different studies", "HLA class I histocompatibility antigen, A alpha chain": "HLA class I histocompatibility antigen, A alpha chain (Homo sapiens, UniProt P04439)", "BACE1": "Beta-secretase 1 (BACE1, Homo sapiens, UniProt P56817)", "note": "Lines come from different studies, so protocols differ."}
{"SMILES": "COc1cc2c(cc1OC)CN(CCc1ccc(NC(=O)c3cccc4c(=O)c5cccc(OC)c5[nH]c34)cc1)CC2", "target": "D(2) dopamine receptor (DRD2, Homo sapiens, UniProt P14416)", "effect on": "cell-free assay", "measurement": "Ki", "value": "943 nM"}
{"SMILES": "CC[C@H](C)[C@H](NC(=O)[C@@H](N)CCCNC(=N)N)C(=O)N[C@@H](Cc1ccc(O)cc1)C(=O)NCC(=O)N1CCC[C@H]1C(=O)N1CCC[C@H]1C(=O)N[C@@H](Cc1c[nH]cn1)C(=O)N[C@@H](CCC(N)=O)C(=O)N[C@@H](Cc1ccccc1)C(=O)O", "target": "HLA class I histocompatibility antigen, A alpha chain", "effect on": "cell-free assay", "measurement": "IC50", "value": "376 nM"}
{"SMILES": "C=CCOc1ccc(C(=O)/C=C/c2ccc(OC)cc2)c(OS(=O)(=O)c2ccccc2[N+](=O)[O-])c1I", "target": "BACE1", "effect on": "enzyme activity", "action": "inhibitor", "technique": "fluorescence", "measurement": "IC50", "value": "23900 nM"}
{"SMILES": "CSCC[C@H](NC(=O)[C@@H](N)CCCCN)C(=O)N[C@@H](Cc1c[nH]c2ccccc12)C(=O)NCC(=O)N[C@@H](CCCCN)C(=O)N1CCC[C@H]1C(=O)N[C@@H](CCSC)C(=O)N[C@H](C(=O)N[C@@H](Cc1ccccc1)C(=O)O)[C@@H](C)O", "target": "HLA class I histocompatibility antigen, A alpha chain", "effect on": "cell-free assay", "measurement": "IC50", "value": "213 nM"}
{"SMILES": "CCOC(=O)c1ccc(OC(=O)CCCCCN=C(N)N)cc1", "target": "Transmembrane protease serine 6 (Homo sapiens, UniProt Q8IU80)", "effect on": "enzyme activity", "action": "inhibitor", "measurement": "IC50", "value": "412 nM"}
{"SMILES": "CSCC[C@H](NC(=O)[C@@H](N)CCCNC(=N)N)C(=O)N[C@@H](Cc1ccccc1)C(=O)NCC(=O)N1CCC[C@H]1C(=O)N[C@H](C(=O)N[C@@H](CCC(N)=O)C(=O)N[C@H](C(=O)N[C@@H](Cc1ccc(O)cc1)C(=O)O)[C@@H](C)O)C(C)C", "target": "HLA class I histocompatibility antigen, A alpha chain", "effect on": "cell-free assay", "measurement": "IC50", "value": "45 nM"}
{"SMILES": "C=CCOc1ccc(C(=O)/C=C/c2cccc(F)c2)c(OS(=O)(=O)c2ccc(F)cc2)c1I", "target": "BACE1", "effect on": "enzyme activity", "action": "inhibitor", "technique": "fluorescence", "measurement": "IC50", "value": "27800 nM"}
{"SMILES": "CCCC[C@H](NC(C)=O)C(=O)N[C@H]1CC(=O)NCCCC[C@@H](C(=O)N2CCC[C@@H]2C(=O)N[C@@H](C(=O)N2CCC[C@@H]2C(N)=O)C(C)C)NC(=O)[C@H](Cc2c[nH]c3ccccc23)NC(=O)[C@H](CCCNC(=N)N)NC(=O)[C@@H](Cc2ccccc2)NC(=O)[C@@H]2CCCN2C1=O", "target": "Melanocortin receptor 3 (MC3R, Homo sapiens, UniProt P41968)", "effect on": "cAMP", "action": "agonist", "measurement": "EC50", "value": "> 1000 nM"}
{"SMILES": "COc1cc(C(F)(F)F)c(OC)cc1C1CCCNC1 (stereo not shown)", "target": "5-hydroxytryptamine receptor 2C (Htr2c, Mus musculus, UniProt P34968)", "effect on": "G protein activation", "action": "agonist", "technique": "BRET", "measurement": "EC50", "value": "30.9 nM"}
{"SMILES": "C=CCOc1ccc(C(=O)/C=C/c2ccc(OC)cc2)c(OS(=O)(=O)c2ccc(OC)cc2)c1I", "target": "BACE1", "effect on": "enzyme activity", "action": "inhibitor", "technique": "fluorescence", "measurement": "IC50", "value": "18200 nM"}
